Assay results collected from several papers.
Each line is one published result; the experiments were not run side by side.
Target: Cyclin-dependent kinase 9 (CDK9, Homo sapiens, UniProt P50750)

| SMILES | read-out | method | tested at | remaining binding [%] |
| --- | --- | --- | --- | --- |
| COc1ncc2cc3ccccc3nc2c1C#N | cell-free assay | competition with immobilised ligand | 5 µM | 91 |
| c1cnn2ncc(-c3ccnc(N4CCC45COC5)n3)c2c1 | binding |  | 1 µM | 93 |
| O=C(O)[C@H]1[C@H](Cn2nnc3ccccc3c2=O)CC[C@@H]1C(=O)c1ccc(OCCC2CCOCC2)cc1 | cell-free assay | competition with immobilised ligand | 1 µM | 72 |
| COc1ccnn2ncc(-c3ccnc(N(C)C)n3)c12 | binding |  | 1 µM | 100 |
| CO[C@H]1CC[C@H](CNc2ccc(S(=O)(=O)NC(=O)c3ccc(N4CCN(CC5=C(c6ccc(Cl)cc6)CC(C)(C)CC5)CC4)cc3Oc3cnc4[nH]ccc4c3)cc2[N+](=O)[O-])CC1 | cell-free assay | competition with immobilised ligand | 1 µM | 91 |
| CNC(=O)[C@@H]1CC[C@@H](n2c(-c3ccc4cnccc4c3)nc3ccc(C(=O)NCc4cccc(C(N)=O)c4)cc32)C1 | binding | competition with immobilised ligand | 1 µM | 100 |
| C[C@@H]1CN(c2ccc3ncc(-c4ccc5[nH]nc(C6CC6)c5c4)n3n2)C[C@H](C)O1 | binding | competition with immobilised ligand | 0.5 µM | 78 |
| O=C(c1ccc(Nc2ncc(Cl)c(-c3ccc(Cl)s3)n2)cc1)N1CCC(N2CCCC2)CC1 | binding | competition with immobilised ligand | 1 µM | 68 |
| c1cncc(-c2cccc(Nc3nccc(NC4CCCCC4)n3)c2)c1 | binding | competition with immobilised ligand | 10 µM | 63 |
| COc1ccc2c(c1)O[C@@H](c1ccc(OC)c(OC)c1)C[C@H]2NC(=O)C1(c2ccc3c(c2)OC(F)(F)O3)CC1 | cell-free assay | competition with immobilised ligand | 1 µM | 89 |
| C=CC(=O)N1CCC(C(=O)NCC(=O)N2CCN(c3nc(-c4cnc(N)nc4C(F)F)nc(N4CCOCC4)n3)CC2)CC1 | binding | competition with immobilised ligand | 1 µM | 98 |
| CN(c1ccnc(CNc2nc(Nc3ccc4c(c3)CC(=O)N4)ncc2C(F)(F)F)n1)S(C)(=O)=O | cell-free assay | competition with immobilised ligand | 1 µM | 84 |
| CCN1CCN(Cc2ccc(C(=O)Nc3ccc(C)c(Oc4ccc5c(c4)CC(=O)N5)c3)cc2C(F)(F)F)CC1 | binding | competition with immobilised ligand | 1 µM | 100 |
| Cc1cnn2ncc(-c3ccnc(N(C)C)n3)c2c1 | binding |  | 1 µM | 91 |
| Nc1c(C(=O)NCc2ccc(C(=O)NCCCC3CCCCC3)cc2)cnn1-c1ccccc1 | cell-free assay | competition with immobilised ligand | 0.1 µM | 100 |
| CN(c1nccc(-c2cnn3ncccc23)n1)C1CC1 | binding |  | 1 µM | 100 |
| O=C(c1ccc(Nc2nccc(-c3cc4ccccc4s3)n2)cc1)N1CCC(N2CCCC2)CC1 | binding | competition with immobilised ligand | 1 µM | 85 |
| CCOCCn1cc(C(=O)Nc2ccc(-n3nc(-c4cccnc4)cc3C(F)(F)F)cn2)ccc1=O | cell-free assay | competition with immobilised ligand | 1 µM | 97 |
| O=C(c1ccc(Nc2ncc(Cl)c(-c3cc4ccccc4s3)n2)cc1)N1CCC(N2CCCC2)CC1 | binding | competition with immobilised ligand | 1 µM | 82 |
| C[C@@H](c1cccc(C#N)c1)n1cc(Cl)cc(C(N)=O)c1=N | cell-free assay | competition with immobilised ligand | 1 µM | 91 |
| O=C(NCC1CCOCC1)c1n[nH]cc1NC(=O)c1c(F)cccc1F | binding | competition with immobilised ligand | 1 µM | 83 |
| CN(C)c1ncc(F)c(-c2cnn3ncccc23)n1 | binding |  | 1 µM | 100 |
| C[C@@H](c1ccc(-n2cnc3c(N)ncnc32)cc1)N1CCc2nn(C)c(Cc3ccccc3)c2C1=O | binding | competition with immobilised ligand | 0.1 µM | 85 |
| CC(C)(C)c1ccc(-c2nc(CBr)nn2-c2cccc(O)c2)cc1 | cell-free assay | competition with immobilised ligand | 10 µM | 91 |
